From ChEMBL document CHEMBL3085708, “Identification and profiling of 3,5-dimethyl-isoxazole-4-carboxylic acid [2-methyl-4-((2S,3'S)-2-methyl-[1,3']bipyrrolidinyl-1'-yl)phenyl] amide as histamine H(3) receptor antagonist for the treatment of depression” (Bioorg Med Chem Lett, 2013) come the findings set out here.

The target of data set [1] is T1, Histamine H3 receptor (Homo sapiens, UniProt Q9Y5N1). As to the kind of experiment: Inverse agonist activity at human histamine H3 receptor (445 amino acid residues) expressed in CHO cells by CRE-luciferase reporter gene assay. Format: functional, cell-based. (In a reporter assay the amount or activity of a reporter protein is the signal.)
A short description of data set [2]: AUC (0 to infinity) in Sprague-Dawley rat plasma at 2 mg/kg, iv. On the set-up: time infinity, dose 2 mg/kg, route intravenous. The format is ADME, organism-based. The method in brief: (§1)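 Single-dose PK; male OF1 mice and male Sprague-Dawley rats, 2 mg/kg iv and 10 mg/kg po. Mouse vehicles: iv 50% 1-methyl-2-pyrrolidinone in saline (1.0 mg/mL); po 5% DMSO/0.5% MC/0.2% Tween80 (1.0 mg/mL). Rat vehicles: iv saline (0.5 mg/mL); po 0.5% MC/0.2% Tween80 (1.0 mg/mL). Plasma and brain exposure read as AUC0-∞ and t1/2.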

Data set [3] in a line: Elimination half life in Sprague-Dawley rat brain at 2 mg/kg, iv. Format: ADME, organism-based. On the set-up: dose 2 mg/kg, route intravenous. To be noted: read-out: beta t1/2 (converted). The method in brief:
as §1

The target in the next data set is Cytochrome P450 2C19 (Homo sapiens, UniProt P33261). As to the kind of experiment: Inhibition of CYP2C19 (unknown origin) after 4 hrs. Format: ADME.
Data set [4] in a line: Dissociation constant, pKa of the compound. Format: physicochemical.
For data set [5], the target named is T1, Histamine H3 receptor. As to the kind of experiment: Displacement of [3H]-methylhistamine from human histamine H3 receptor transfected in human 293 cells after 1 hr by scintillation counting analysis. The format is cell-based.
The nature of data set [6]: Volume of distribution in OF1 mouse at 2 mg/kg, iv. Format: ADME, organism-based. On the set-up: dose 2 mg/kg, route intravenous. To be noted: in vivo. Summed up: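 Male OF1 mice given 2 mg/kg iv (50% 1-methyl-2-pyrrolidinone in saline, 1.0 mg/mL) and 10 mg/kg po (5% DMSO/0.5% MC/0.2% Tween80, 1.0 mg/mL); plasma and brain exposure measured; B/P ratio from iv AUC.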

Data set [7] is described as follows: Drug metabolism in dog liver microsomes. The format is ADME, Canis lupus familiaris. The settings on record: read-out: Drug metabolism.

Structures are written as SMILES.

T1 sequence (Q9Y5N1 whole entry): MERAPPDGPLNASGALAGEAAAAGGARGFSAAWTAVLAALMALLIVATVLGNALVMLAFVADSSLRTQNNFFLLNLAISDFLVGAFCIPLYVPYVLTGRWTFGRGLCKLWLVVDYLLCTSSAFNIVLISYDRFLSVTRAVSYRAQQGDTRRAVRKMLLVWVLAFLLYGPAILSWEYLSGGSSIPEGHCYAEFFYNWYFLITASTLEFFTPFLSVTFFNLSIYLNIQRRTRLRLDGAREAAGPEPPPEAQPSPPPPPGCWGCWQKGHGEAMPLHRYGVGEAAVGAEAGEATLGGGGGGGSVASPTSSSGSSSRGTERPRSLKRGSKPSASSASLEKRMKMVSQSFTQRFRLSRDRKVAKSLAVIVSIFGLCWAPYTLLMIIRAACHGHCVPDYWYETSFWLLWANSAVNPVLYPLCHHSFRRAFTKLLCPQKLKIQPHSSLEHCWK
Chain of Cytochrome P450 2C19 (P33261 whole entry): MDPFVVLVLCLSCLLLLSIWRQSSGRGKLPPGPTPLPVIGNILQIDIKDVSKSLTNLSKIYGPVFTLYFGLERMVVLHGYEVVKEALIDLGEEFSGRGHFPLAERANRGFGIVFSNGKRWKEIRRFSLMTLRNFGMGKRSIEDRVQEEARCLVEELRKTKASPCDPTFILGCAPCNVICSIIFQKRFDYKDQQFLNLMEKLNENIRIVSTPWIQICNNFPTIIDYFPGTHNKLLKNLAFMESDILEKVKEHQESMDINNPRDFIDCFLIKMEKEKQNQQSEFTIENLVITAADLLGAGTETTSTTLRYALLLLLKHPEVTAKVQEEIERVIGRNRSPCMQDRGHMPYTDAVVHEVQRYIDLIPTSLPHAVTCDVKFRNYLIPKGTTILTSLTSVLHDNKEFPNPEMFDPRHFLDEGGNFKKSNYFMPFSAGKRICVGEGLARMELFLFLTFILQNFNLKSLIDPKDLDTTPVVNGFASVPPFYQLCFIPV

At Histamine H3 receptor [1], `Cc1cc(N2CC[C@H](N3CCC[C@@H]3C)C2)ccc1NC(=O)c1c(C)noc1C` came in with an EC50 of 0.7 nM. Moreover, the AUC(0-inf) in data set [2] is 1100 ng·h/mL. Also, the half-life in data set [3] is 1.8 h. The compound further had an IC50 on Cytochrome P450 2C19 above 100000 nM. Also, the pKa in data set [4] was determined as 10.1. For the same compound, the Ki at Histamine H3 receptor [5] is 0.1 nM. This compound also registered a Vd in data set [6] of 1.7 L/kg. In addition, the metabolised in data set [7] was below 5%.

Broadly, the EC50 is the concentration at which the effect is half-maximal. By AUC(0-inf) is commonly meant the area under the concentration-time curve extrapolated to infinity. Read a low AUC(0-inf) as low exposure. Usually IC50 stands for the concentration needed to halve the response being measured. Read a low IC50 as greater potency. Broadly, the pKa is the pH at which an ionisable group is half protonated. What is called Ki is the equilibrium dissociation constant of an inhibitor or competing ligand from its target. The low end stands for a stronger hold on the target, the high end for a looser hold on the target. What is called Vd is the apparent volume that relates the amount in the body to the concentration in plasma or blood.
